Reference: ChEMBL document CHEMBL1143122, “Novel analogs of D-e-MAPP and B13. Part 1: synthesis and evaluation as potential anticancer agents” (Bioorg Med Chem, 2008)

What was measured:
ACHN = assay: Antiproliferative activity against human ACHN cells after 48 hrs; assay type: functional
Method in brief: (§1)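 NCI 60-cell screen. Cells were grown in RPMI 1640 with 5% FBS and 2 mM L-glutamine, then plated at 5,000–40,000 cells/well according to doubling time and preincubated for 24 h at 37 °C in 5% CO2. Compounds were dissolved in DMSO at 400× the top final concentration and tested at five 10-fold dilutions from 10−4 to 10−8 M for 48 h. Growth was read spectrophotometrically; GI50 is 50% net protein reduction.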

MDA-MB-435 = assay: Antiproliferative activity against human MDA-MB-435 cells after 48 hrs; assay type: functional; conditions: Homo sapiens, MDA-MB-435, 48 h; method in brief: as §1
NCI-H23 = assay: Antiproliferative activity against human NCI-H23 cells after 48 hrs; assay type: functional; conditions: NCI-H23, 48 h; method in brief: as §1
OVCAR-4 = assay: Antiproliferative activity against human OVCAR4 cells after 48 hrs; assay type: functional; conditions: OVCAR-4, 48 h; method in brief: as §1
SF-539 = assay: Antiproliferative activity against human SF539 cells after 48 hrs; assay type: functional; conditions: SF-539, 48 h; method in brief: as §1
SNB-75 = assay: Antiproliferative activity against human SNB75 cells after 48 hrs; assay type: functional; conditions: SNB-75, 48 h; method in brief: as §1
Malme-3M = assay: Antiproliferative activity against human MALME3M cells after 48 hrs; assay type: functional; method in brief: as §1
OVCAR-5 = assay: Antiproliferative activity against human OVCAR5 cells after 48 hrs; assay type: functional; conditions: OVCAR-5, 48 h; method in brief: as §1
SF-268 = assay: Antiproliferative activity against human SF268 cells after 48 hrs; assay type: functional; conditions: SF-268, 48 h; method in brief: as §1
[1] = Antiproliferative activity against human […] cells after 48 hrs; assay type: functional; method in brief: as §1
HCT-116 = assay: Antiproliferative activity against human HCT116 cells after 48 hrs; assay type: functional; conditions: HCT-116, 48 h; method in brief: as §1
COLO 205 = assay: Antiproliferative activity against human COLO205 cells after 48 hrs; assay type: functional; conditions: COLO 205, 48 h; method in brief: as §1
A549 = assay: Antiproliferative activity against human A549 cells after 48 hrs; assay type: functional; conditions: A549, 48 h; method in brief: as §1
OVCAR-8 = assay: Antiproliferative activity against human OVCAR8 cells after 48 hrs; assay type: functional; conditions: OVCAR-8, 48 h; method in brief: as §1
SW-620 = assay: Antiproliferative activity against human SW620 cells after 48 hrs; assay type: functional; conditions: SW-620, 48 h
Method in brief: (§2)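 NCI 60-cell-line screen. Lines grown in RPMI 1640 with 5% fetal bovine serum and 2 mM L-glutamine, plated at 5,000–40,000 cells/well according to doubling time, left 24 h at 37 °C in 5% CO2. Drug stocks in DMSO at 400-fold the top final concentration. Five 10-fold dilutions, 10−4 to 10−8 M, incubated 48 h. Growth read spectrophotometrically as net protein; GI50 taken as 50% reduction.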

NCI-H226 = assay: Antiproliferative activity against human NCI-H226 cells after 48 hrs; assay type: functional; conditions: NCI-H226, 48 h; method in brief: as §1
Hs-578T = assay: Antiproliferative activity against human HS578T cells after 48 hrs; assay type: functional; method in brief: as §1
K562 = assay: Antiproliferative activity against human K562 cells after 48 hrs; assay type: functional; conditions: K562, 48 h; method in brief: as §1
BT-549 = assay: Antiproliferative activity against human BT549 cells after 48 hrs; assay type: functional; conditions: BT-549, 48 h; method in brief: as §1
CCRF-CEM = assay: Antiproliferative activity against human CCRF-CEM cells after 48 hrs; assay type: functional; method in brief: as §1
MCF7 = assay: Antiproliferative activity against human MCF7 cells after 48 hrs; assay type: functional, cell-based; conditions: MCF7, 48 h
RXF 393 = assay: Antiproliferative activity against human RXF393 cells after 48 hrs; assay type: functional; conditions: RXF 393, 48 h; method in brief: as §1
HCC 2998 = assay: Antiproliferative activity against human HCC2998 cells after 48 hrs; assay type: functional; conditions: HCC 2998, 48 h; method in brief: as §1
NCI-H522 = assay: Antiproliferative activity against human NCI-H522 cells after 48 hrs; assay type: functional; conditions: NCI-H522, 48 h; method in brief: as §1
U-251 = assay: Antiproliferative activity against human U251 cells after 48 hrs; assay type: functional; conditions: U-251, 48 h; method in brief: as §2
RPMI-8226 = assay: Antiproliferative activity against human RPMI8226 cells after 48 hrs; assay type: functional; conditions: RPMI-8226, 48 h; method in brief: as §1
OVCAR-3 = assay: Antiproliferative activity against human OVCAR-3 cells after 48 hrs; assay type: functional; conditions: OVCAR-3, 48 h; method in brief: as §1
SK-MEL-5 = assay: Antiproliferative activity against human SKMEL5 cells after 48 hrs; assay type: functional; conditions: SK-MEL-5, 48 h, read-out: Log LC50 (the source's name) (converted); method in brief: as §1
[2] = read-out: Log LC50 (the source's name) (converted)

Compound: CCCCCCCCCCCCCCN[C@@H](C)[C@H](O)c1ccccc1
- GI50 (ACHN): 1.78 µM
- CC50 (ACHN; [2]): 6.03 µM
- TGI (ACHN; read-out: Log TGI (converted)): 3.31 µM
- GI50 (MDA-MB-435): 1.78 µM
- LC50 (MDA-MB-435): 5.75 µM
- TGI (MDA-MB-435; read-out: Log TGI (converted)): 3.24 µM
- GI50 (NCI-H23): 1.82 µM
- CC50 (NCI-H23; [2]): 6.76 µM
- TGI (NCI-H23; read-out: Log TGI (converted)): 3.55 µM
- GI50 (OVCAR-4): 2 µM
- LC50 (OVCAR-4): 3.72 µM
- TGI (OVCAR-4; read-out: Log TGI (converted)): 6.92 µM
- GI50 (SF-539): 1.78 µM
- TGI (SF-539; read-out: Log TGI (converted)): 3.39 µM
- GI50 (SNB-75): 1.7 µM
- CC50 (SNB-75; [2]): 6.61 µM
- TGI (SNB-75; read-out: Log TGI (converted)): 3.39 µM
- GI50 (Malme-3M): 2.04 µM
- LC50 (Malme-3M): 6.46 µM
- TGI (Malme-3M; read-out: Log TGI (converted)): 3.63 µM
- GI50 (OVCAR-5): 1.7 µM
- CC50 (OVCAR-5; [2]): 5.75 µM
- TGI (OVCAR-5; read-out: Log TGI (converted)): 3.16 µM
- GI50 (SF-268): 1.78 µM
- LC50 (SF-268): 6.61 µM
- TGI (SF-268; read-out: Log TGI (converted)): 3.39 µM
- GI50 [1]: 2 µM
- TGI ([1]; read-out: Log TGI (converted)): 3.8 µM
- GI50 (HCT-116): 1.86 µM
- LC50 (HCT-116): 6.46 µM
- TGI (HCT-116; read-out: Log TGI (converted)): 3.47 µM
- GI50 (COLO 205): 1.74 µM
- CC50 (COLO 205; [2]): 6.17 µM
- TGI (COLO 205; read-out: Log TGI (converted)): 3.31 µM
- GI50 (A549): 1.91 µM
- CC50 (A549; [2]): 7.08 µM
- TGI (A549; read-out: Log TGI (converted)): 3.63 µM
- GI50 (OVCAR-8): 1.91 µM
- TGI (OVCAR-8; read-out: Log TGI (converted)): 4.07 µM
- GI50 (SW-620): 2.04 µM
- LC50 (concentration killing 50% of cells) (SW-620): > 100 µM
- GI50 (NCI-H226): 1.95 µM
- TGI (NCI-H226; read-out: Log TGI (converted)): 3.8 µM
- GI50 (Hs-578T): 2.19 µM
- LC50 (Hs-578T): > 100 µM
- TGI (Hs-578T; read-out: Log TGI (converted)): 5.5 µM
- GI50 (K562): 1.66 µM
- LC50 (K562): 7.41 µM
- TGI (K562; read-out: Log TGI (converted)): 3.55 µM
- GI50 (BT-549): 1.51 µM
- LC50 (BT-549): 5.75 µM
- TGI (BT-549; read-out: Log TGI (converted)): 2.95 µM
- GI50 (CCRF-CEM): 2.4 µM
- CC50 (CCRF-CEM; [2]): > 100 µM
- TGI (CCRF-CEM; read-out: Log TGI (converted)): 5.13 µM
- GI50 (MCF7): 1.82 µM
- LC50 (MCF7): 6.31 µM
- TGI (MCF7; read-out: Log TGI (converted)): 3.39 µM
- GI50 (RXF 393): 1.66 µM
- CC50 (RXF 393; [2]): 6.03 µM
- TGI (RXF 393; read-out: Log TGI (converted)): 3.16 µM
- GI50 (HCC 2998): 1.82 µM
- CC50 (HCC 2998; [2]): 5.75 µM
- TGI (HCC 2998; read-out: Log TGI (converted)): 3.24 µM
- GI50 (NCI-H522): 2.04 µM
- CC50 (NCI-H522; [2]): 7.41 µM
- TGI (NCI-H522; read-out: Log TGI (converted)): 3.89 µM
- GI50 (U-251): 1.82 µM
- CC50 (U-251; [2]): 5.89 µM
- TGI (U-251; read-out: Log TGI (converted)): 3.24 µM
- GI50 (RPMI-8226): 2 µM
- TGI (RPMI-8226; read-out: Log TGI (converted)): 4.37 µM
- GI50 (OVCAR-3): 1.66 µM
- TGI (OVCAR-3; read-out: Log TGI (converted)): 3.16 µM
- CC50 (SK-MEL-5): > 100 µM
